Tests used:
[1] = biological target: Activin receptor type-2B (Homo sapiens) (UniProt Q13705); test: Binding affinity to wild-type human ACVR2B (H169 to D504 residues) expressed in bacterial expression system assessed as residual binding level at 1 uM by Kinomescan method relative to control
[2] = biological target: Tyrosine-protein kinase CSK (Homo sapiens) (UniProt P41240); test: Binding affinity to wild-type human full length CSK (M1 to L450 residues) expressed in bacterial expression system assessed as residual binding level at 1 uM by Kinomescan method relative to control
[3] = biological target: Casein kinase I isoform epsilon (Homo sapiens) (UniProt P49674); test: Binding affinity to wild-type human full length CSNK1E (M1 to K416 residues) expressed in bacterial expression system assessed as residual binding level at 1 uM by Kinomescan method relative to control
Sequence of Casein kinase I isoform epsilon (Homo sapiens) (P49674 whole entry, looked up, the tested form may be a part, canonical isoform): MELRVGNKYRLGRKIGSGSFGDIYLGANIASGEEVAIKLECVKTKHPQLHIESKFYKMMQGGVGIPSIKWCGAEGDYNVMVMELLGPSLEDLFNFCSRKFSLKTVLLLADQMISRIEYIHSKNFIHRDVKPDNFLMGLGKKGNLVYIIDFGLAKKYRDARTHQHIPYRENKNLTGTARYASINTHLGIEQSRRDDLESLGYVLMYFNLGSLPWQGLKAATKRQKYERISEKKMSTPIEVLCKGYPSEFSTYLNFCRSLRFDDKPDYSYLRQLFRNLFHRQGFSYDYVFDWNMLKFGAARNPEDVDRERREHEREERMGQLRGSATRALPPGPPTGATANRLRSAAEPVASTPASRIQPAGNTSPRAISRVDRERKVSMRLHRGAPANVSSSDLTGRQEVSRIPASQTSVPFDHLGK

[4] = biological target: Serine/threonine-protein kinase DCLK2 (Homo sapiens) (UniProt Q8N568); test: Binding affinity to wild-type human partial length DCAMKL2 (K273 to V664 residues) expressed in bacterial expression system assessed as residual binding level at 1 uM by Kinomescan method relative to control
[5] = tested on: Epidermal growth factor receptor (Homo sapiens), P00533 [UNDEFINED MUTATION]; test: Binding affinity to human partial length EGFR E746-A750del mutant expressed in bacterial expression system assessed as residual binding level at 1 uM by Kinomescan method relative to control
How it was run: (§1)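 Kinome-wide selectivity panel run by the KINOMEscan method, with the test compound at a single concentration of 1 μM. Wild-type and mutant kinases were profiled in the same screen.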

[6] = tested on: Epidermal growth factor receptor (Homo sapiens), P00533 [L858R,T790M]; test: Binding affinity to human partial length EGFR L858R/T790M double mutant (R669 to V1011 residues) expressed in mammalian expression system assessed as residual binding level at 1 uM by Kinomescan method relative to control; how it was run: as §1
[7] = tested on: Epidermal growth factor receptor (Homo sapiens), P00533 [L861Q]; test: Binding affinity to human partial length EGFR L861Q mutant (R669 to V1011 residues) expressed in bacterial expression system assessed as residual binding level at 1 uM by Kinomescan method relative to control; how it was run: as §1
[8] = biological target: Receptor tyrosine-protein kinase erbB-3 (Homo sapiens) (UniProt P21860); test: Binding affinity to wild-type human partial length ERBB3 (G684 to A987 residues) expressed in mammalian expression system assessed as residual binding level at 1 uM by Kinomescan method relative to control
[9] = biological target: Receptor-type tyrosine-protein kinase FLT3 (Homo sapiens) (UniProt P36888); test: Binding affinity to wild-type human partial length FLT3 (V592 to Y969 residues) expressed in bacterial expression system assessed as residual binding level at 1 uM by Kinomescan method relative to control
Sequence of Receptor-type tyrosine-protein kinase FLT3 (Homo sapiens) (P36888 whole entry, the tested form may be a part): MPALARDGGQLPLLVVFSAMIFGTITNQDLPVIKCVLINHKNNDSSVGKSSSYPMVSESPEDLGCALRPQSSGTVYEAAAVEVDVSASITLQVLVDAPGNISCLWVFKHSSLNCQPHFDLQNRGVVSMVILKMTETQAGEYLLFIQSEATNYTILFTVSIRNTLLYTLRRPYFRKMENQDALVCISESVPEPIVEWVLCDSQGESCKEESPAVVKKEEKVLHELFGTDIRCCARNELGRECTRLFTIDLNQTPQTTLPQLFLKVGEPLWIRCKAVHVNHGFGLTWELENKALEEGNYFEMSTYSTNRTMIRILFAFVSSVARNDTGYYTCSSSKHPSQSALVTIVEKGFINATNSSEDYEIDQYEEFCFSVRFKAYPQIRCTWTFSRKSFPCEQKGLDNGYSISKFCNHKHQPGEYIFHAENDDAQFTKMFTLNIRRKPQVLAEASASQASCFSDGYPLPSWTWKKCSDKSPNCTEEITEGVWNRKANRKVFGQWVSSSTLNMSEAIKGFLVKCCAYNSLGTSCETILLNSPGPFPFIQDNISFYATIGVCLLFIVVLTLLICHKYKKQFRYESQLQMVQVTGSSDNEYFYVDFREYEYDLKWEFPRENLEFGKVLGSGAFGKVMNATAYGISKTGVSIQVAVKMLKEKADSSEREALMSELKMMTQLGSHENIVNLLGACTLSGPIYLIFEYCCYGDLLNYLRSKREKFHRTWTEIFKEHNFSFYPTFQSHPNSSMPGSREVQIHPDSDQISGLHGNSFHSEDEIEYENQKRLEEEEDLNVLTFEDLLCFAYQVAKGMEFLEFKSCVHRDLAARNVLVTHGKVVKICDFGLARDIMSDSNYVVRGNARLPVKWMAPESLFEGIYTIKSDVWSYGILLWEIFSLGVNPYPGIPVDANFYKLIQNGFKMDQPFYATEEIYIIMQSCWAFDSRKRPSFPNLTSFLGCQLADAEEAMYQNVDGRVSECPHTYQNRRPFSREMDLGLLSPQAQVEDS

[10] = biological target: Serine/threonine-protein kinase ICK (Homo sapiens) (UniProt Q9UPZ9); test: Binding affinity to wild-type human partial length ICK (M1 to P314 residues) expressed in mammalian expression system assessed as residual binding level at 1 uM by Kinomescan method relative to control
[11] = biological target: Inhibitor of nuclear factor kappa-B kinase subunit epsilon (Homo sapiens) (UniProt Q14164); test: Binding affinity to wild-type human full length IKK-epsilon (M1 to V716 residues) expressed in mammalian expression system assessed as residual binding level at 1 uM by Kinomescan method relative to control
How it was run: (§2)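 Single-point kinome-wide KINOMEscan binding panel, test compound at 1 μM, run by the provider's standard protocol.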

[12] = biological target: Mitogen-activated protein kinase 9 (Homo sapiens) (UniProt P45984); test: Binding affinity to wild-type human full length JNK2 (M1 to Q382 residues) expressed in mammalian expression system assessed as residual binding level at 1 uM by Kinomescan method relative to control; how it was run: as §2
Sequence of Mitogen-activated protein kinase 9 (Homo sapiens) (P45984 whole entry, looked up, the tested form may be a part): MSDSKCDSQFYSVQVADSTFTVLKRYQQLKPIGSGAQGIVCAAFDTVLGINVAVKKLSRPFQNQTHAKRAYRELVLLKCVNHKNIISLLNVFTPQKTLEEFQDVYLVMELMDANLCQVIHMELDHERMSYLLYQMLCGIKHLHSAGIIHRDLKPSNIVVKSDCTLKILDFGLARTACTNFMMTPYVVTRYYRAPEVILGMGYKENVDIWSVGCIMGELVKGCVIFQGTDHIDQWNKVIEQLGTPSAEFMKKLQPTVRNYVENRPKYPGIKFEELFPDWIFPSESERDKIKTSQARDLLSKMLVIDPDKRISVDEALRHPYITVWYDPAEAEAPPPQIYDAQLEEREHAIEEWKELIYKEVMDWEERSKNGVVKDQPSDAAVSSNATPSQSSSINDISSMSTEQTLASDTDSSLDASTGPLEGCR

[13] = biological target: LIM domain kinase 1 (Homo sapiens) (UniProt P53667); test: Binding affinity to wild-type human full length LIMK1 (M1 to D647 residues) expressed in bacterial expression system assessed as residual binding level at 1 uM by Kinomescan method relative to control; how it was run: as §2
Sequence of LIM domain kinase 1 (Homo sapiens) (P53667 whole entry, looked up, the tested form may be a part): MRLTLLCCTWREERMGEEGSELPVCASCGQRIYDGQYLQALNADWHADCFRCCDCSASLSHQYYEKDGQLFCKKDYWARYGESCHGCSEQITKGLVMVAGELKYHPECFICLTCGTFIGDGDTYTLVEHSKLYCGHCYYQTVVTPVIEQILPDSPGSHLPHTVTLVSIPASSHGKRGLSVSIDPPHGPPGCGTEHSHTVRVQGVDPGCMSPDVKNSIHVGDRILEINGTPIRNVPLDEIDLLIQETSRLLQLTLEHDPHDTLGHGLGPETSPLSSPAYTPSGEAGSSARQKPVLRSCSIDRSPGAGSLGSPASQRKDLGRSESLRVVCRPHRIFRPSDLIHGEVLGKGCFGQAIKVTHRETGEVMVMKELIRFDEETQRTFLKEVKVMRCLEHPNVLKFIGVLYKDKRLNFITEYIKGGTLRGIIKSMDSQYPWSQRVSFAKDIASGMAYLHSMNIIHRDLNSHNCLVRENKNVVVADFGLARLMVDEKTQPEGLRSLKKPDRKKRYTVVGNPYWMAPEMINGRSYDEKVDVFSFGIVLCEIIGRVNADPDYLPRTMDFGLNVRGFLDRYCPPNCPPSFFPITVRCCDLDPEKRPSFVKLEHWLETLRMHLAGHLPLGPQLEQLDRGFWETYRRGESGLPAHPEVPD

[14] = biological target: Serine/threonine-protein kinase MAK (Homo sapiens) (UniProt P20794); test: Binding affinity to wild-type human partial length MAK (M1 to P314 residues) expressed in bacterial expression system assessed as residual binding level at 1 uM by Kinomescan method relative to control
[15] = tested on: Hepatocyte growth factor receptor (Homo sapiens), P08581 [M1250T]; test: Binding affinity to human partial length MET M1250T mutant (D1010 to S1367 residues) expressed in bacterial expression system assessed as residual binding level at 1 uM by Kinomescan method relative to control; how it was run: as §1
[16] = biological target: Mitogen-activated protein kinase kinase kinase 9 (Homo sapiens) (UniProt P80192); test: Binding affinity to wild-type human partial length MLK1 (V88 to W426 residues) expressed in bacterial expression system assessed as residual binding level at 1 uM by Kinomescan method relative to control
[17] = biological target: Cyclin-dependent kinase 17 (Homo sapiens) (UniProt Q00537); test: Binding affinity to wild-type human full length PCTK2 (M1 to F523 residues) expressed in bacterial expression system assessed as residual binding level at 1 uM by Kinomescan method relative to control; how it was run: as §2
Sequence of Cyclin-dependent kinase 17 (Homo sapiens) (Q00537 whole entry, looked up, the tested form may be a part): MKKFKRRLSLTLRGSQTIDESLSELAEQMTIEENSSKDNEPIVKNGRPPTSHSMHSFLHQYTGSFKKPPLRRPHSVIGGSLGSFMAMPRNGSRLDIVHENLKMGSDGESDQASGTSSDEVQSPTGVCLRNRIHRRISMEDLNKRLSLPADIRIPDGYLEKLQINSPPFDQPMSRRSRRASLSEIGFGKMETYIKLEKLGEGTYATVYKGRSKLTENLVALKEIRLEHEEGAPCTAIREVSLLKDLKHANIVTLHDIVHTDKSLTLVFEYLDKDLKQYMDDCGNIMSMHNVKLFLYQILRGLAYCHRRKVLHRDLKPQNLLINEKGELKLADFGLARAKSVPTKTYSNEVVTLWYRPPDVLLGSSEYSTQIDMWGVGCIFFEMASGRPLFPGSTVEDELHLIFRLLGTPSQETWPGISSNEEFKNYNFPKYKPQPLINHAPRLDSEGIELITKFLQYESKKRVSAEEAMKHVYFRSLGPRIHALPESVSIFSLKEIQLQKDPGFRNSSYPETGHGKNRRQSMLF

[18] = biological target: Calcium-dependent protein kinase 1 (Plasmodium falciparum) (UniProt P62344); test: Binding affinity to wild-type Plasmodium falciparum full length CDPK1 (M1 to S524 residues) expressed in mammalian expression system assessed as residual binding level at 1 uM by Kinomescan method relative to control
Sequence of Calcium-dependent protein kinase 1 (Plasmodium falciparum) (P62344 2-524 limits assumed): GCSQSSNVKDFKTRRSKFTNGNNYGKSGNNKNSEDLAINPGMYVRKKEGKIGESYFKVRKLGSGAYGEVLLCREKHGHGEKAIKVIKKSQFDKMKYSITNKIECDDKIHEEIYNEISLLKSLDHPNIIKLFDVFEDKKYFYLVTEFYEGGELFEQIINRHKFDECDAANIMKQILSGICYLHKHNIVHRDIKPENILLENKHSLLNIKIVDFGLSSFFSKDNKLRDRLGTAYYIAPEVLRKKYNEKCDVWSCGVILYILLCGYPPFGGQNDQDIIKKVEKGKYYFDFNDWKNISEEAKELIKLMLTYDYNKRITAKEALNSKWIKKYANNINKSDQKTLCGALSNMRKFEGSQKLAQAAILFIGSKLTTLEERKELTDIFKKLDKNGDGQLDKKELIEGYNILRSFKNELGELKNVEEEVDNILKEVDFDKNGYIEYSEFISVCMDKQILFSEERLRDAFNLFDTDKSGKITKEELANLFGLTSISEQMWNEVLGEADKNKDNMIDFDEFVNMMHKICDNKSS

[19] = biological target: Cyclin-dependent kinase 2 homolog (Plasmodium falciparum (isolate 3D7)) (UniProt P61075); test: Binding affinity to wild-type Plasmodium falciparum full length PK5 (M1 to N288 residues) expressed in mammalian expression system assessed as residual binding level at 1 uM by Kinomescan method relative to control; how it was run: as §1
[20] = biological target: Protein-tyrosine kinase 2-beta (Homo sapiens) (UniProt Q14289); test: Binding affinity to wild-type human full length PYK2 (M1 to E967 residues) expressed in bacterial expression system assessed as residual binding level at 1 uM by Kinomescan method relative to control; how it was run: as §2
Sequence of Protein-tyrosine kinase 2-beta (Homo sapiens) (Q14289 whole entry, looked up, the tested form may be a part): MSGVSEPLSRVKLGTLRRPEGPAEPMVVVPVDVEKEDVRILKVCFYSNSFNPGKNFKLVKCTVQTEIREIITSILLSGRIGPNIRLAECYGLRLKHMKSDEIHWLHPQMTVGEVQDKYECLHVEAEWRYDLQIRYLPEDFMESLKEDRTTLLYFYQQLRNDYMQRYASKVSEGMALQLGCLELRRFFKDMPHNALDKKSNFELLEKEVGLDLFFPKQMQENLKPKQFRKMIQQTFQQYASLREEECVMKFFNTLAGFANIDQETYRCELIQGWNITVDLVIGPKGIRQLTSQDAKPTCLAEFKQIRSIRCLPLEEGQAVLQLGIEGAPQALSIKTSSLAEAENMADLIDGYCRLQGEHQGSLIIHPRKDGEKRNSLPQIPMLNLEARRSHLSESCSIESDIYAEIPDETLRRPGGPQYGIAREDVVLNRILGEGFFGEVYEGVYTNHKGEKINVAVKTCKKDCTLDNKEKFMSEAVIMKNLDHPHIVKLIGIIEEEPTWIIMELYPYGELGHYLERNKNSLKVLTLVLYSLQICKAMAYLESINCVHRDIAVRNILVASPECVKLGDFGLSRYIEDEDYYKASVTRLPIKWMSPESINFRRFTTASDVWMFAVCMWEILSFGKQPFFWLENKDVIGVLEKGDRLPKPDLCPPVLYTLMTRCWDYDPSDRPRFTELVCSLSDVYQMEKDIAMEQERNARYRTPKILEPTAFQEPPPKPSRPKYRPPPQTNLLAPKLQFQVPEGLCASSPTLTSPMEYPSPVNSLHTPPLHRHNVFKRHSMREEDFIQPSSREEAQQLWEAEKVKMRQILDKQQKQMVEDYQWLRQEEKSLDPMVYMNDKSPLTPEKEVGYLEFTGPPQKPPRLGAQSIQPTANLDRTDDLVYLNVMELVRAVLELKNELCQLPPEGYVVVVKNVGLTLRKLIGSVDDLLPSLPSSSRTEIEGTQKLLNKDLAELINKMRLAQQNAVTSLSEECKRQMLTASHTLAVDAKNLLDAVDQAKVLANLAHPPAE

[21] = biological target: Serine/threonine-protein kinase 33 (Homo sapiens) (UniProt Q9BYT3); test: Binding affinity to wild-type human full length STK33 (M1 to L514 residues) expressed in bacterial expression system assessed as residual binding level at 1 uM by Kinomescan method relative to control
[22] = biological target: Serine/threonine-protein kinase WNK1 (Homo sapiens) (UniProt Q9H4A3); test: Binding affinity to wild-type human partial length WNK1 (Q194 to A490 residues) expressed in mammalian expression system assessed as residual binding level at 1 uM by Kinomescan method relative to control
[23] = biological target: STE20-like serine/threonine-protein kinase (Homo sapiens, UniProt Q9H2G2); test: Inhibition of recombinant full length GST-tagged human SLK expressed in baculovirus expression system by LanthaScreen assay
CYP2C9 = CYP2C9 (Homo sapiens, UniProt P11712); test: Residual activity of CYP2C9 in human liver microsomes at 10 uM using tolbutamide 4-hydroxylase as substrate preincubated for 5 mins followed by NADPH addition measured after 15 mins by LC/MS/MS analysis relative to control; settings: probe tolbutamide (4-hydroxylation)
Sequence of CYP2C9 (P11712 whole entry): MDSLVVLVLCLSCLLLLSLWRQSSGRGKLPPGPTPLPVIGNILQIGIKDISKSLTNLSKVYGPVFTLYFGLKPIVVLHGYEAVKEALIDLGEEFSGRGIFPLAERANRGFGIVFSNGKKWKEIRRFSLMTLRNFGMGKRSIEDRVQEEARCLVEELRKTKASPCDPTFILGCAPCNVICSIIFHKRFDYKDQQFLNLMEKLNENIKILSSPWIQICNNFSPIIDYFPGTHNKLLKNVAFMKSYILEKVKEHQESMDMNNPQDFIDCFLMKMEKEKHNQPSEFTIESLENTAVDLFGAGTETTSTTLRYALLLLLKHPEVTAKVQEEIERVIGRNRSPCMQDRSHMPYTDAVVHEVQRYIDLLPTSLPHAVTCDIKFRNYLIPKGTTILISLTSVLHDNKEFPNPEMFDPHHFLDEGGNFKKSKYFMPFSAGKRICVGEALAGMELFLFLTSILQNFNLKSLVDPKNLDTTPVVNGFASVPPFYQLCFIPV

`C=CC(=O)Nc1cc(Nc2ncc(Cl)c(Nc3ccccc3S(=O)(=O)C(C)C)n2)c(OC)cc1N(C)CCN(C)C` was tested, and the Activity [1] was 96%, the Activity [2] was 69% and the Activity [3] was 100%. The Activity [4] was 14%, the Activity [5] was 12% and the Activity [6] was 0.95%. The Activity [7] was 2%, the Activity [8] was 91% and the Activity [9] was 3.1%. It also gave an Activity [10] of 65%, an Activity [11] of 21% and an Activity [12] of 68%. For the same compound, the Activity [13] was 87%, the Activity [14] was 100% and the Activity [15] was 14%. For the same compound, the Activity [16] was 39%, the Activity [17] was 74% and the Activity [18] was 93%. The Activity [19] was 91%, the Activity [20] was 0.5% and the Activity [21] was 2%. For the same compound, the Activity [22] was 100%, the IC50 [23] was 58 nM and the Activity at […], 10 µM (CYP2C9) was 83%.
